Assay results: PubChem BioAssay
A number with no mark means an inactive call. Results filed as inconclusive are left out. Activity calls are given as the source filed them.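 How the source made its calls, unless noted: active means viability increase at or above a cutoff of the median across tested compounds plus 3 SD (cut at about 8.5% in these data, passing the limit was not always enough); inconclusive means some gains above the cutoff, reason not given; inactive means the rest.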

Legend:
[1] = OD615 S. cerevisiae growth inhibition, permissive medium, pilot counter-assay, permissive growth control for S. cerevisiae lifespan shortening project (AID 705;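 active means growth inhibition above 25% in both replicates, a cutoff set 3 SD above the mean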); conditions: OD615, 24 h, at 10 µM, stronger effect = higher value
Method in brief: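 Material: engineered DeaD yeast; Compound: one dose 10 µM, DMSO 0.25% final; Detection: absorbance (optical density) at 615 nm; Buffer or medium: permissive raffinose/galactose medium; Timing: 24 h exposure, 30 °C.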

[2] = Restrictive medium S. cerevisiae growth inhibition, OD615, pilot screen of yeast lifespan reduction project, restrictive growth control (AID 706;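 active means growth inhibition above a set limit, 3 SD over mean compound inhibition, in both replicates, cut at about 43% in these data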;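 further: modified DeaD lifespan yeast strain shifted to restrictive glucose medium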); conditions: OD615, 48 h, at 10 µM, stronger effect = higher value
Method in brief: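 Buffer or medium: restrictive glucose medium (CSMM-D); test system: modified S. cerevisiae; doses: single dose of 10 µM compound final, 0.25% DMSO; schedule: 48 h compound exposure at 30 °C; detection: absorbance (optical density) measured at 615 nm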

[3] = viability gain of MRP-1-high H69AR cells under doxorubicin, pilot screen, MRP-1 activator project, CellTiter-Glo, duplicate (AID 807); conditions: H69AR viability with doxorubicin, CellTiter-Glo luminescence; at 10 µM; stronger effect = higher value;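 further: compound pretreatment 18-22 h then 72 h combined with doxorubicin; 0% = doxorubicin alone and 100% = vehicle without doxorubicin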
[4] = growth suppression of beta-catenin knockout HCT116, pilot screen, human colon tumor cells (AID 823;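 active means cell viability at or below a set limit in both duplicate runs, the limit being the all-compound median minus 4 SD, cut at about 23% in these data, passing the limit was not always enough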;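 further: 0% = wells killed by 20 µM Hyamine and 100% = untreated DMSO cell wells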); conditions: CellTiter-Glo, 60 h, at 10 µM, stronger effect = lower value
[5] = growth suppression of PTEN-deleted HCT116, pilot screen, cell-based, HCT116 clonal line, CellTiter-Glo (AID 824;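 active means viability at or below 27.92% in each of two runs, the all-compound median minus 4 SD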;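 further: 0% = 20 µM Hyamine control and 100% = vehicle cell control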); conditions: 60 h, at 10 µM, stronger effect = lower value
[6] = inhibitors of the yeast RAM network, pilot screen, dse1pr::URA3 reporter, 5-FOA selection (AID 869;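 active means inhibition over a set limit, the all-compound mean plus 3 SD, in both replicate runs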;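 further: 0% = DMSO wells with no growth and 100% = 10 µM 1-NA-PP1 with full growth; RAM network block rescues cells from 5-FOA so hits raise OD615 growth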); conditions: S. cerevisiae dse1pr::URA3 5-FOA growth, OD615, 2 d; at 10 µM; stronger effect = higher value; strain carries analog-sensitive mutant Cbk1 kinase
[7] = RAM signaling pathway blockade in yeast – S. cerevisiae, Pdr1DBD-CYC8 efflux-inhibited sensitized strain, primary screen (AID 1298;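 active means RAM network inhibition above 8.4% in each of two replicates, 3 SD over the compound average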;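 further: 0% = DMSO untreated cells without growth and 100% = 10 µM 1-NA-PP1 full growth; higher means more yeast growth rescued from 5-FOA killing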); conditions: S. cerevisiae cbk1-as DSE1-URA3 strain, 5-FOA growth OD615, 2 d; at 50 µM; stronger effect = higher value

Row | SMILES | growth inhibition [1] [%] | growth inhibition [2] | viability increase [3] [%] | viability [4] [%] | viability [5] [%] | inhibition [6] [%] | RAM network inhibition [7] [%]
1 | Cc1ccc(CNC(=O)CCS(=O)(=O)c2cccc3nsnc23)cc1 | -2.81 | -1.48% | -1.57 | 103 | 104 | 1.64 | 6.91
2 | CCC(CO)Nc1ncnc2c1cnn2-c1ccc(OC)cc1 (stereo unspecified) | -7.48 | -7.47% | 0.37 | 104 | 101 | 2.01 | -1.98
3 | Oc1c(/C=N/c2ncn[nH]2)ccc2ccccc12 | -9.29 | -4.74% | -0.29 | 98.3 | 101 | -0.085 | -1.12
4 | COc1cccc(C2N(c3ccc(Cl)cc3)C(=O)C3CCCN32)c1 (stereo unspecified) | -5.56 | 1.89% | 0.15 | 97.5 | 94.5 | 1.04 | 0
5 | CCn1cc(C(=O)NCCCN2CC(C)CC(C)C2)c(=O)c2cc(S(=O)(=O)N(C)C)ccc21 (stereo unspecified) | -10.3 | -19.1% | -2.78 | 96 | 98.7 | 0.88 | -0.73
6 | Cc1coc2c(C)c3oc(=O)c4c(c3cc12)CCCC4 | -10.3 | -13.6% | -5.04 | 81.3 | 59 | 2.46 | 5.02
7 | CC(NC(=O)c1ccco1)C(c1cccs1)N1CCOCC1 (stereo unspecified) | -6.95 | 7.38% | -2.37 | 101 | 99.5 | 0.88 | 1.38
8 | COc1ccc(S(=O)(=O)Nc2ccc3oc(C)c(C(=O)O)c3c2)cc1 | 3.11 | -3.25% | -2.36 | 95.5 | 91.2 | 1.54 | 3.39
9 | COCC(C)NC(=O)c1cc(-c2ccc(O)cc2)on1 (stereo unspecified) | -1.88 | 4.68% | -3.12 | 105 | 100 | 2.48 | 0.94
10 | O=C1c2ccccc2C(Nc2ccc3c(c2)OCCO3)N1c1ccc(Cl)cn1 (stereo unspecified) | -12.2 | 3.92% | 1.76 | 81.7 | 75.2 | 1.83 | 9.61
11 | Cc1nc2c3ccccc3n(CC(=O)c3ccc(F)cc3)c(=O)n2n1 | -13.8 | -4.75% | -2.79 | 96.8 | 94.7 | 3.38 | 3.78
12 | Cc1c(C(=O)NCc2cccnc2)sc2nc(-c3ccccc3)cn12 | -4.69 | 8.62% | 0.16 | 101 | 89.5 | 2.61 | 7.67
13 | CCCCC(=O)Nc1nc2c(OC)ccc(OC)c2s1 | -5.01 | 1.46% | -2.98 | 97.5 | 98.3 | 0.87 | 3.86
14 | Cc1cc(Nc2ccc(F)cc2F)n2ncnc2n1 | -1.61 | 6.47% | -1.6 | 96.5 | 97.8 | 1.35 | 1.04
15 | Cc1ccc(C(=O)CSC2=NC(N)=C(C#N)C3(CCCCC3)C2C(N)=O)cc1 (stereo unspecified) | 17.7 | 51% (active) | -4.6 | 89.6 | 97.6 | 0.27 | 9.3
16 | CSc1cccc(NS(=O)(=O)c2cccc3nsnc23)c1 | -5.26 | -8.19% | -0.51 | 88.6 | 93.3 | 0.885 | 2.44
17 | CCC(C)NC(=O)CCS(=O)(=O)c1ccc2c(c1)n(C)c(=O)c(=O)n2C (stereo unspecified) | -2.86 | 4.93% | -0.01 | 103 | 99.1 | 3 | 3.76
18 | Cc1ccc(C(=O)N(Cc2nc(-c3ccc(C)cc3)no2)C(C)C)cc1 | -14.3 | -18.5% | 0.77 | 100 | 94.5 | 1.33 | 5.26
19 | CCOC(=O)Cc1csc(NC(=O)c2c(-c3ccccc3)noc2C)n1 | -10.4 | -8.59% | 4.11 | 99.4 | 101 | -0.185 | 1.54
20 | COc1ccccc1NC(=O)CSc1nnc(-c2ccccc2)o1 | -16 | -11% | -0.16 | 77.6 | 71.1 | 2.4 | 1.53
21 | CC(=O)C1C(c2ccc(OC(F)F)cc2)NC(=O)NC1(O)C(F)(F)F (stereo unspecified) | 3.71 | -6.05% | 0.74 | 107 | 97.4 | 0.31 | 5.93
22 | O=C(Cn1c(=O)oc2cc(S(=O)(=O)N3CCCC3)ccc21)N1CCN(c2ccccn2)CC1 | 4.62 | 6.56% | 0.96 | 90 | 92.5 | 2.1 | 6.22
23 | COc1ccc(NC(=O)Nc2c(C)n(C)n(-c3ccccc3)c2=O)cc1 | 1.73 | 2.85% | -2.06 | 103 | 97.9 | 0.655 | 1.34
24 | CCOc1ccc(C2C(C#N)=C(N)SC(N)=C2C#N)cc1OCC | 12.6 | -4.33% | -0.77 | 103 | 91.5 | 0.96 | 7.43

Row | SMILES | growth inhibition [1] [%] | growth inhibition [2] | viability increase [3] [%] | viability [4] [%] | viability [5] [%] | inhibition [6] [%] | RAM network inhibition [7] [%]
25 | c1ccc(-c2cnn3nnnc3n2)cc1 | 0.085 | -12.7% | -1.17 | 102 | 97.9 | 1.85 | 1.66
26 | COc1ccc(C(=O)NCCn2ccc3ccccc32)cc1OC | -9.53 | -16.1% | -3.48 | 99.7 | 81.9 | 1.91 | 2.68
27 | CCC(=O)N1c2ccccc2-c2nnc(SC)nc2OC1c1ccc(N(C)C)cc1 (stereo unspecified) | -3.95 | 4.3% | -6.55 | 93.8 | 91.5 | 3.08 | 1.82
28 | CCC/C(O)=C1\C(=O)CC(C)(C)CC1=NCCO | 1.41 | 11.1% | -0.35 | 91.9 | 98.6 | 2.65 | 3.31
29 | CCn1nnnc1-c1ccc(OC)c(S(=O)(=O)NCCc2ccccc2)c1 | 2.78 | 2.87% | 0.85 | 93.5 | 97.3 | 0.03 | 1.98
30 | O=C(Nc1ccncc1)c1cccs1 | -6.22 | 4.99% | -2.27 | 105 | 95.2 | 1.87 | 0.93
31 | Fc1ccc(OCc2nc(-c3ccc(Br)o3)no2)c(F)c1 | -8.99 | -12.8% | 2.67 | 99.5 | 97.7 | 0.82 | 3.12
32 | Cc1n[nH]c(C)c1S(=O)(=O)N(CC(=O)Nc1ccc2c(c1)OCCO2)c1ccc(C(C)C)cc1 | 2.8 | 2.67% | -5.15 | 68.1 | 63 | -0.49 | 3.78
33 | CCN1CCN(Cc2ccc(NC(=O)Nc3ccccc3OC)cc2)CC1 | -1.11 | 4.37% | 0.28 | 108 | 105 | 0.235 | 2.68
34 | Cc1ccc(CN2CCNC(=O)C2CC(=O)O)o1 (stereo unspecified) | -8.29 | 2.8% | -0.83 | 105 | 104 | 1.5 | 2.4
35 | CCn1cc(C(=O)N2CC(C)CC(C)C2)c(=O)c2cc(S(=O)(=O)N(C)C)ccc21 (stereo unspecified) | 4.35 | 6.52% | -0.18 | 103 | 101 | -0.3 | 2.78
36 | CCOC(=O)c1c(C)nc(-c2ccccc2)nc1NC(C)=O | -15.7 | -5.61% | -0.84 | 92 | 89.5 | 1.92 | 7.29
37 | CCOC(=O)CSc1ccc2nnc(-c3ccccc3)n2n1 | -8.02 | -9.2% | -0.81 | 108 | 93.5 | 1.15 | 0.11
38 | CCOC(=O)c1ccc(NC(=O)CCC(=O)OC)cc1 | 5.7 | -1.83% | -1.2 | 96.8 | 98.3 | 1.98 | 3.41
39 | CCN(CC)c1ccc(NC(=O)COc2ccc(C)cc2)cc1 | -8.23 | -15.4% | 0.42 | 93.6 | 85.3 | 0.255 | 0.45
40 | O=C(O)CSCCc1ccccn1 | 4.38 | 11.1% | -0.02 | 98.3 | 99.6 | 1.27 | 4.45
41 | CCOc1ccc(NC2CCN(C(C)=O)CC2)cc1 | -12.8 | -7.46% | 0.27 | 95.2 | 97 | 0.625 | 6.44
42 | CCOc1ccc(C(C)NC(=O)CCC(=O)O)cc1 (stereo unspecified) | -4.12 | -1.54% | -1.24 | 93.4 | 89 | 1.27 | 0.68
43 | Cn1c(Cn2c(=O)sc3ccccc32)nnc1SCC(=O)Nc1ccc2c(c1)OCO2 | -1.55 | 7.6% | -5.8 | 105 | 99.6 | 2.34 | 3.46
44 | Cn1c(NC(=O)c2ccc3c(c2)OCO3)cc(=O)n(C)c1=O | -5.14 | -2.67% | 0.04 | 98.5 | 92.3 | 1.05 | -2.06
45 | Cc1occc1C(=O)NCc1ccc2c(c1)OCO2 | -7.06 | 3.86% | 0.84 | 101 | 99.2 | 1.78 | 1.93
46 | Cc1cc(C)n(/N=C/c2c[nH]c3ccccc23)c(=O)c1 | -12.3 | -5.84% | -3.53 | 100 | 102 | 0.785 | 2.38
47 | CCCn1c(C(O)c2ccc(OCC)cc2)nc2ccccc21 (stereo unspecified) | -8.12 | -1.57% | -3.93 | 94.9 | 82.3 | 1.36 | -1.01
48 | CN(C)C(=O)N1CCC(C(=O)NCc2ccc(F)cc2)CC1 | 4.29 | 9.94% | -1.51 | 104 | 94.7 | 0.865 | 5.08
